Measurements from different studies.
Compare with care: the assays were run in different laboratories.
ALK: ALK tyrosine kinase receptor (ALK, Homo sapiens, UniProt Q9UM73)
CTSB: Cathepsin B (CTSB, Homo sapiens, UniProt P07858)
SLC47A1: Multidrug and toxin extrusion protein 1 (SLC47A1, Homo sapiens, UniProt Q96FL8)
CCR2: C-C chemokine receptor type 2 (CCR2, Homo sapiens, UniProt P41597)
FLT4: Vascular endothelial growth factor receptor 3 (FLT4, Homo sapiens, UniProt P35916)
MAPK10: Mitogen-activated protein kinase 10 (MAPK10, Homo sapiens, UniProt P53779)
SIRT6: NAD-dependent protein deacylase sirtuin-6 (SIRT6, Homo sapiens, UniProt Q8N6T7)
FASN: Fatty acid synthase (FASN, Gallus gallus, UniProt P12276)
PARP2: Poly [ADP-ribose] polymerase 2 (PARP2, Homo sapiens, UniProt Q9UGN5)
CCR5: C-C chemokine receptor type 5 (CCR5, Homo sapiens, UniProt P51681)

c1ccc(-c2ccc(-c3cnc4[nH]c5ccccc5c4c3)cc2)cc1 — IC50 (ALK; enzyme activity, inhibitor, ELISA): > 10 µM
COc1cc(/C=N/n2c(C)nc3ccc(Br)cc3c2=O)ccc1OCc1ccc(Cl)cc1 — IC50 (CTSB; enzyme activity, inhibitor): 45.8 µM
C[C@@H]1CCO[C@H]2Cn3cc(C(=O)NCc4ccc(F)cc4F)c(=O)c(O)c3C(=O)N12 — IC50 (SLC47A1; transporter uptake, inhibitor, radiometric; HEK293; 5 min, pH 8.5): 6.3 µM
Cc1cc(-c2cccc(OC(F)(F)F)c2)[nH]n1 — IC50 (ALK; enzyme activity, inhibitor, TR-FRET): 95 µM
CN(Cc1ccc(NC(=O)C2=Cc3cc(-c4ccc(OCCCCCO)cc4)ccc3CCC2)cc1)C1CCOCC1 — IC50 (CCR2; ligand displacement, radioligand; cell membranes): 0.326 µM
Cc1cc(-c2cccc(S(C)(=O)=O)c2)[nH]n1 — IC50 (ALK; enzyme activity, inhibitor, TR-FRET): 120 µM
O=c1cc(-c2ccc3c(c2)OCO3)oc2c1ccc1occc12 — IC50 (Cyclin-dependent kinase 2, with cyclin E1 (CDK2, Homo sapiens, UniProt P24941); enzyme activity, inhibitor, ADP detection): > 100 µM
Cc1ccc(C(=O)Nc2ccc(Oc3cc4cnn(C)c4cc3-c3cn[nH]c3)c(F)c2)c(=O)n1-c1ccc(F)cc1 — IC50 (FLT4; enzyme activity, inhibitor, radiometric): 0.023 µM
O=C(O)CC(=O)C(=O)O — IC50 (LDHA (Oryctolagus cuniculus, UniProt P13491); enzyme activity, inhibitor): 3320 µM
COc1ccc(-c2ccc3[nH]c4ncc(-c5cccc(N)c5)cc4c3c2)cc1 — IC50 (ALK; enzyme activity, inhibitor, ELISA): > 10 µM
CSc1nc(C)c(-c2ccnc(N[C@H]3CC[C@H](NC(=O)C(C)(C)C)CC3)c2)[nH]1 — IC50 (MAPK10; enzyme activity, inhibitor, ELISA): 2.54 µM
Cc1cc(-c2cccc(C(C)(C)C)c2)[nH]n1 — IC50 (ALK; enzyme activity, inhibitor, TR-FRET): 270 µM
NC(=O)c1ccc(C(=O)NOCc2cccc(F)c2)cc1 — IC50 (SIRT6; enzyme activity, inhibitor, fluorescence): 6.61 µM
COc1cccc(-c2cc(C)[nH]n2)c1 — IC50 (ALK; enzyme activity, inhibitor, TR-FRET): 170 µM
COc1cc(O)c(CC=C(C)C)c2c1C(=O)CC(c1ccc(O)cc1)O2 (stereo not drawn) — IC50 (FASN; enzyme activity, inhibitor, radiometric): > 100 µM
Cc1cnc(-c2ccc(-c3ccc(NC(=O)Nc4c(F)cc(F)cc4F)cc3F)c3c2C(=O)NC3)[nH]1 — IC50 (Mitogen-activated protein kinase kinase kinase kinase 1 (MAP4K1, Homo sapiens, UniProt Q92918); enzyme activity, inhibitor): 0.0115 µM
N#Cc1ccc(COC[C@H]2O[C@@H](n3c(NCc4ccc(Cl)c(Cl)c4)nc4c(N)ncnc43)[C@H](O)[C@@H]2O)cc1 — IC50 (Heat shock cognate 71 kDa protein (HSPA8, Homo sapiens, UniProt P11142); ligand displacement, FP): 0.39 µM
Cc1ccc(CONC(=O)c2ccc(C(N)=O)cc2)cc1 — IC50 (SIRT6; enzyme activity, inhibitor, fluorescence): 7.71 µM
CC(C)c1ccc(NC(=O)CCc2nc(O)c3c4c(sc3n2)CCC4)cc1 — IC50 (Pantothenate kinase 1 (Homo sapiens, UniProt Q8TE04); enzyme activity, inhibitor, ATP luminescence): 0.02 µM
NC(=O)c1ccc(C(=O)NOCc2ccc(C(F)(F)F)c(Cl)c2)cc1 — IC50 (SIRT6; enzyme activity, inhibitor, fluorescence): 1.99 µM
NC(=O)c1ccc[n+]([C@@H]2O[C@H](COP(=O)([O-])OP(=O)(O)OC[C@H]3O[C@@H](n4cnc5c(N)ncnc54)[C@H](O)[C@@H]3O)[C@@H](O)[C@H]2O)c1 — IC50 (PARP2; enzyme activity, inhibitor): 50 µM
CN(Cc1ccc(NC(=O)C2=Cc3cc(-c4ccc(OCCCF)cc4)ccc3CCC2)cc1)C1CCOCC1 — IC50 (CCR5; ligand displacement, radioligand; cell membranes): 2.7 µM
COc1ccc2c(Oc3ccc4c(C(=O)Nc5ccccc5N)cccc4c3)ccnc2c1 — IC50 (MAPK10; enzyme activity, inhibitor): > 0.5 µM
CSc1ccc(/C=C2/C(C)=C(CC(=O)O)c3cc(F)ccc32)cc1 — IC50 (Dual specificity calcium/calmodulin-dependent 3',5'-cyclic nucleotide phosphodiesterase 1A (PDE1A, Homo sapiens, UniProt P54750); enzyme activity, inhibitor): > 100 µM
Cc1nc2ccc(Br)cc2c(=O)n1/N=C/c1ccc(C(=O)O)cc1 — IC50 (CTSB; enzyme activity, inhibitor): 33.5 µM
CN(Cc1ccc(NC(=O)C2=Cc3cc(-c4ccc(OCCCO)cc4)ccc3CCC2)cc1)C1CCOCC1 — IC50 (CCR2; calcium signal, antagonist): 0.045 µM
Cc1cc(Nc2cc(CN3CCOCC3)c3nc(C)c(Cc4ccc(Cl)cc4F)n3n2)n[nH]1 — IC50 (FLT4; enzyme activity, inhibitor, TR-FRET): 0.025 µM
C=CC(=O)N1CCN(C(=O)c2cc(Cc3n[nH]c(=O)c4ccccc34)ccc2F)CC1 — IC50 (PARP2; enzyme activity, inhibitor): 0.0317 µM
NC(=O)c1ccc(C(=O)NOCc2ccc(Sc3ccc(F)cc3)c(C(F)(F)F)c2)cc1 — IC50 (SIRT6; enzyme activity, inhibitor, fluorescence): 2.35 µM
Nc1nonc1-n1cc(C(=O)N/N=C/c2ccc(O)c(O)c2O)nn1 — IC50 (SIRT6; enzyme activity, inhibitor, fluorescence): 26 µM
C=C(C)[C@H](CCC(C)(C)O)Cc1c(O)cc(OC)c2c1O[C@H](c1ccc(O)cc1O)CC2=O — IC50 (FASN; enzyme activity, inhibitor, radiometric): 98.2 µM
Cc1nc2ccc(Cl)cc2c(=O)n1NC1=NC(=O)CS1 — IC50 (CTSB; enzyme activity, inhibitor): 74.5 µM
Cc1cc(-c2cc(C#N)ccc2O[C@@H]2C[C@]2(CN)c2ccc(F)cc2F)n[nH]1 (racemic) — IC50 (ALK; phosphorylation in cells, inhibitor, ELISA): 0.16 µM
CC(C)(C)Nc1nc(N)c(C(=O)c2ccc(Cl)cc2)s1 — IC50 (Cyclin-dependent kinase 2 (CDK2, Homo sapiens, UniProt P24941); enzyme activity, inhibitor, mobility shift): 4.9 µM
CN(C)CCC=C1c2ccccc2CCc2ccccc21 — IC50 (SLC47A1; transporter uptake, inhibitor, radiometric; HEK293; 5 min): 29.6 µM
Cc1cc(-c2ccncc2)n[nH]1 — IC50 (ALK; enzyme activity, inhibitor, TR-FRET): 240 µM
C/C(=C\C(=O)OCCCCCCCCC(=O)O)C[C@@H]1OC[C@H](C[C@@H]2O[C@H]2[C@@H](C)[C@H](C)O)[C@@H](O)[C@H]1O — IC50 (CCR5; calcium signal, antagonist): 10.6 µM
O=[N+]([O-])C=Cc1ccc2[nH]c3ncc(Cl)cc3c2c1 — IC50 (ALK; enzyme activity, inhibitor, ELISA): 3.3 µM
CCc1nc[nH]c1-c1ccnc(Nc2ccc(N3CCOCC3)cc2)c1 — IC50 (MAPK10; enzyme activity, inhibitor, ELISA): 1.2 µM
Cc1cc(-c2cccc(C(F)(F)F)c2)n[nH]1 — IC50 (ALK; enzyme activity, inhibitor, TR-FRET): 60 µM
NC(=O)c1ccc(C(=O)NOCc2cc(Cl)cc(Cl)c2)cc1 — IC50 (SIRT6; enzyme activity, inhibitor, fluorescence): 2.97 µM
Nc1nonc1-n1cc(C(=O)N/N=C/c2ccco2)nn1 — IC50 (SIRT6; enzyme activity, inhibitor, fluorescence): 14 µM
NC(=O)c1ccc(C(=O)NOCc2ccc(Sc3ccccc3)cc2)cc1 — IC50 (SIRT6; enzyme activity, inhibitor, fluorescence): 1.78 µM
Nc1nonc1-n1cc(C(=O)N/N=C/c2ccc([N+](=O)[O-])cc2O)nn1 — IC50 (SIRT6; enzyme activity, inhibitor, fluorescence): 121 µM
NC(=O)c1ccc(C(=O)NOCc2ccc(Sc3cc(F)cc(F)c3)c(C(F)(F)F)c2)cc1 — IC50 (SIRT6; enzyme activity, inhibitor, fluorescence): 1.3 µM
CN(Cc1ccc(NC(=O)C2=Cc3cc(-c4ccc(OCCCCCCCF)cc4)ccc3CCC2)cc1)C1CCOCC1 — IC50 (CCR2; calcium signal, antagonist): 0.0011 µM
COc1ccc(CONC(=O)c2ccc(C(N)=O)cc2)cc1 — IC50 (SIRT6; enzyme activity, inhibitor, fluorescence): 7.49 µM
O=C(O)c1cc(O)c2c(c1)[C@H]([C@H]1c3cc(C(=O)O)cc(O)c3C(=O)c3c(O[C@@H]4O[C@H](CO)[C@@H](O)[C@H](O)[C@H]4O)cccc31)c1cccc(O[C@@H]3O[C@H](CO)[C@@H](O)[C@H](O)[C@H]3O)c1C2=O — IC50 (Receptor-type tyrosine-protein phosphatase C (PTPRC, Homo sapiens, UniProt P08575); enzyme activity, inhibitor, fluorescence): 2 µM
